Series [1] in a line: Apparent first-order rate of solvolysis for the bipinnatin-A(A4) was determined. It counts as ADME.
Series [2] is described as follows: Half-life was determined. Format: ADME. The method, boiled down:
(§1)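 Toxin at 100 μM (diluted from 10 mM DMSO stock) in 25 mM sodium phosphate, pH 7.4, 1% DMSO, at 22–24 °C for various times. Fit by nonlinear regression to a single-exponential decay; mean ± SEM of 3–9 independent experiments.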

The subject of series [3] is BC3H-1. The series can be described thus: Irreversible inhibition of [1251]alpha-bungarotoxin binding to Nicotinic acetylcholine receptor (neuronal and muscle) by bipinnatin-A on intact BC3H-1 cell lines. Format: cell-based. The following applies: dose or concentration not given here. In a few lines:
(§2)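 Each toxin was preincubated 0–8 h in pH 7.4 phosphate buffer, then its HPLC-isolated peak was dissolved in Hepes/KCl assay buffer pH 7.4 with 1% DMSO. BC3H-1 cells were equilibrated 20 min at 22–24 °C, given the toxin for 1 h, washed, then given saturating [125I]-α-bungarotoxin (15–20 nM) for 1 h. Bound label was gamma-counted, nonspecific binding defined with 100 nM α-bungarotoxin, run in triplicate.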

A short description of series [4]: Rate of acetate production by the compound was determined. It counts as ADME. The method, boiled down: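 Toxin at 100 μM in 25 mM sodium phosphate, pH 7.4, 1% DMSO, at 22–24 °C for up to 8 h. Acetic acid was then measured with a coupled enzyme assay (NAD to NADH, A340 every 5 s for 5 min, initial rate by linear regression, calibrated with 25–200 μM acetate standards). Percent of maximum fit to a single-exponential growth function; mean ± SEM of 3–9 experiments.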

Series [5] relates to BC3H-1. The experiment in a line: Irreversible inhibition of [1251]alpha-bungarotoxin binding to Nicotinic acetylcholine receptor (neuronal and muscle) by bipinnatin-A(A4) on intact BC3H-1 cell lines. It counts as cell-based. The following applies: dose or concentration not given here. The method, boiled down: as §2
Series [6] is described as follows: Rate constant of solvolysis for the compound was determined. Format: ADME. In a few lines: as §1
Series [7] relates to BC3H-1. The series can be described thus: Irreversible inhibition rate of [1251]alpha-bungarotoxin binding to Nicotinic acetylcholine receptor (neuronal and muscle) by bipinnatin-A(A4) on intact BC3H-1 cell lines. It counts as cell-based. The method, boiled down:
(§3)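 Toxin diluted to 100 µM in assay buffer with 1% DMSO was added straight onto BC3H-1 cells. At set times it was removed and remaining receptors were measured with saturating [125I]-α-bungarotoxin. The log of specific binding relative to time zero was plotted against time. Rates came from nonlinear regression, double-exponential where applicable, from at least two independent experiments.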

Series [8] in a line: Half-life of the bipinnatin-A(A4) was determined. Format: ADME.
Series [9] deals with BC3H-1. The experiment in a line: Irreversible inhibition rate of [1251]alpha-bungarotoxin binding to Nicotinic acetylcholine receptor (neuronal and muscle) by bipinnatin-A on intact BC3H-1 cell lines. It counts as cell-based. In a few lines:
as §3

Series [10] is described as follows: Amount acetic acid produced by the compound. Format: ADME.
The nature of series [11]: Amount of acetic acid produced by the compound. Format: ADME.

What is called half-life is the time in which the quantity being followed falls by half. A lower half-life goes with rapid decline. For `C=C(C(=O)OC)[C@H]1CC(OC(C)=O)[C@@]23O[C@@H]2C(C[C@]2(C)O[C@H]2C2=CC(C)=C(O2)C1OC(C)=O)OC3=O` (some centres not stated), the Activity in [1] turned out to be 0.399 h⁻¹; in [4], 0.67 h⁻¹. This compound registered a T1/2 in series [2] of 1.04 h. The half-life is 1.08 h in [2] and 1.74 h in [8]. The inhibition in the series on BC3H-1 [3] was determined as 41.5%; with BC3H-1 [5] it was 57.5%; in the series on BC3H-1 [7], 0.033 min⁻¹; with BC3H-1 [9], 0.29 min⁻¹. For the same compound, in series [6], the Ksolv was found to be 0.638 h⁻¹.
As for `CC(=O)OC1C2=C(C)C=C(O2)[C@@H]2O[C@@]2(C)CC2OC(=O)[C@@]3(O[C@H]23)C(OC(C)=O)C[C@@H]1C1(C)CO1` (some centres not stated), in series [2], the T1/2 was 1.24 h and the half-life is 1.17 h. Also, the Activity in [4] was determined as 0.589 h⁻¹. The compound further showed a Ksolv in series [6] of 0.596 h⁻¹.
In the same order, the values of `C=C(C=O)[C@H]1CC(OC(C)=O)[C@@]23O[C@@H]2C(C[C@]2(C)O[C@H]2C2=CC(C)=C(O2)C1OC(C)=O)OC3=O` (some centres not stated) are 0.97 h, 0.97 h, 0.735 h⁻¹ and 0.719 h⁻¹.
In the case of `CC(=O)OCC[N+](C)(C)C` [ACETYLCHOLINE], the Acid hydrolysis in [10] amounted to 0.22 mol/mol.
In [2], `C=C(C)[C@@H]1CC2=C(C=O)C=C(O2)[C@@H]2O[C@@]2(C)C[C@H]2OC(=O)[C@@]3(O[C@H]23)[C@@H](OC(C)=O)C1` [LOPHOTOXIN] showed a half-life of 40 h. The Activity in [11] was 0.17 M⁻¹. Also, the Ksolv in series [6] was determined as 0.017 h⁻¹.

The record behind these values is ChEMBL document CHEMBL1128402, “Irreversible inhibitors of nicotinic acetylcholine receptors: isolation and structural characterization of the biologically active solvolysis products of bipinnatin-A and bipinnatin-C” (J Med Chem, 1995).
